Test results as given in PubChem BioAssay AID540281 (Sanford-Burnham Center for Chemical Genomics, 2011).
The whole screen tested about 2,500 compounds, of which about 1,500 (60%) were called active.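 Rule for the calls: active = inhibition of at least 30% at 20 µM; inactive = the rest.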 The set was probably picked from earlier hits. These entries were drawn from the full list.

Each compound was assayed against Carboxy-terminal domain RNA polymerase II polypeptide A small phosphatase 1 (Homo sapiens) (UniProt Q9GZU7) (assay: Scp-1 phosphatase inhibitors, retest, confirmation, biochemical, colorimetric, single concentration (AID 540281;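 note: plate controls were DMSO with enzyme for no effect and buffer wells lacking enzyme for full effect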)). Conditions: recombinant SCP-1 catalytic domain, phosphate release, malachite green absorbance; at 20 µM; stronger effect = higher value.
Method in brief: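 Material: SCP-1 enzyme, residues 76-261; Times: 45 min phosphatase reaction at RT; Reagent: Phospho-17-mer peptide substrate; Dosing: single 20 µM final compound concentration, 1.0% DMSO; Medium: Acidic Tris acetate with 10 mM MgCl2 and Tween-20, pH 5.5; Technique: absorbance at 630 nm, free phosphate colorimetry.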

Carboxy-terminal domain RNA polymerase II polypeptide A small phosphatase 1 (Homo sapiens), sequence (Q9GZU7 76-261 limits assumed): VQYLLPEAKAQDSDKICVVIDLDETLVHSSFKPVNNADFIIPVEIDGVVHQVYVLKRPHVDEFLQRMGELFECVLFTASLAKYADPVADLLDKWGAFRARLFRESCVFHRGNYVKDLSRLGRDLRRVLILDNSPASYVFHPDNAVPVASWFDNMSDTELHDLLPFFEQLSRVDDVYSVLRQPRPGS

| Structure (SMILES) | inhibition |
| --- | --- |
| O=C(c1ccc(CS(=O)(=O)c2ccccc2)o1)N1CCN(c2ccccc2)CC1 | 59.1% (active) |
| ON=C1/C(=N\O)CC2(C/C1=N/O)OCCO2 | 36.9% (active) |
| CCCc1nc(-c2cc3cc(C)ccc3[nH]c2=O)no1 | 84.7% (active) |
| Cc1ccc(S(=O)(=O)Nc2ccc3c(c2)C(=O)N([C@H](C)CO)C[C@@H](C)[C@@H](CN(C)C(=O)Nc2cccc4ccccc24)O3)cc1 | 5.11% (inactive) |
| O=C(Nc1cccnc1)c1cc2cc(Br)ccc2oc1=O | 68.8% (active) |
| C=Cc1ccc(C(=O)N2CCCC(CCC(=O)N3CCN(c4ccccn4)CC3)C2)cc1 (stereo not drawn) | 67% (active) |
| O=C(CN1CCN(S(=O)(=O)/C=C/c2ccccc2)CC1)NC(=O)NCc1ccco1 | 10.9% (inactive) |
| O=C(NNC(=O)c1ccc2ccccc2c1)c1ccc(Cl)cc1 | 57.2% (active) |
| C[C@H](CO)N1C[C@H](C)[C@@H](CN(C)C(=O)NC2CCCCC2)Oc2ccc(NC(=O)c3ccncc3)cc2C1=O | 6.94% (inactive) |
| COc1ccc(NC(=O)N(C)C[C@H]2Oc3ccc(NC(=O)C4CC4)cc3C(=O)N([C@H](C)CO)C[C@@H]2C)cc1 | 2.35% (inactive) |
| O=C(N/N=C/c1ccco1)c1ccc(C(=O)N/N=C/c2ccco2)o1 | 56.8% (active) |
| O=C(Cn1cc(/C=N/NC(=O)c2cccc(C(F)(F)F)c2)c2ccccc21)Nc1ccc(F)cc1 | 39.4% (active) |
| O=C(COC(=O)c1ccccc1O)NCc1ccco1 | 59.3% (active) |
| Cc1oc2c(C)c3oc(=O)c(CC(=O)N[C@@H](CC(C)C)C(=O)N[C@@H](Cc4ccccc4)C(=O)O)c(C)c3cc2c1C | 80.1% (active) |
| Cc1nnc(SCC(=O)Nc2ccc(S(=O)(=O)Nc3ccc(Cl)nn3)cc2)s1 | 58.2% (active) |
| CC[n+]1c(C)n(-c2ccccc2)c2ccc(NC(C)=O)cc21 | 85.8% (active) |
| O=c1[nH]n(-c2ccc([N+](=O)[O-])cc2)c(=O)c2ccccc12 | 46.7% (active) |
| COc1ccc(/C=C/C(=O)OCC(=O)NC2CCCCCC2)cc1OC | 45.2% (active) |
| COc1ccc(N2CCN(C(=O)CSc3nc4cc(OC)c(OC)cc4cc3C#N)CC2)cc1 | 25.3% (inactive) |
| COCCCn1c(Cc2csc(Nc3cccc(Cl)c3)n2)nnc1SCC(=O)OC1CCCCC1 | 59.1% (active) |

| Structure (SMILES) | inhibition |
| --- | --- |
| Cc1cc(C(=O)OCC(=O)NCc2ccco2)c(C)n1-c1ccccc1 | 67.3% (active) |
| O=C(CNC(=O)C(c1ccccc1)c1ccccc1)N/N=C\c1ccc2c(c1)OCO2 | -8.05% (inactive) |
| O=C(COC(=O)/C=C/c1ccc(Br)o1)Nc1cccc(S(=O)(=O)N2CCOCC2)c1 | 16.4% (inactive) |
| CSc1ccc(/C=N/NC(=O)c2cccc(Cl)c2)cc1 | 59.9% (active) |
| COc1ccc(S(=O)(=O)c2c[nH]c(=S)[nH]c2=O)cc1Cl | 40.6% (active) |
| O=c1c2cc(-c3ccccc3)sc2nc2n1N=C(c1cccs1)CS2 | 38.4% (active) |
| C=C1c2cccc(OC)c2O[C@H](C(=O)OCC)[C@@H]1CCCCCC | 88% (active) |
| O=C(NN1C(=O)C2C3C=CC(O3)C2C1=O)c1ccccc1 (stereo not drawn) | -10.8% (inactive) |
| Cc1c(Cl)cnc(NC(=O)COC(=O)c2ccc(S(=O)(=O)NCc3ccco3)cc2)c1Cl | 67% (active) |
| COc1ccc(Cl)cc1C=CC=NNC(=O)c1ccncc1 | 38.5% (active) |
| O=C(CCC(=O)N/N=C/c1ccc(Br)o1)N/N=C/c1ccc(Br)o1 | 40.3% (active) |
| O=C(c1ccc2c(c1)OCO2)N1CCNc2ccccc2C1 | -27.2% (inactive) |
| O=C1CCC(CCC(=O)N2CCCC(C(=O)c3ccc(Cl)cc3)C2)=NN1 (stereo not drawn) | -8.97% (inactive) |
| O=C(COC(=O)c1ccc(F)cc1F)Nc1ncccn1 | 52.5% (active) |
| NC(=O)NC(=O)CSc1nc2cc([N+](=O)[O-])ccc2n1-c1cccc(C(F)(F)F)c1 | -1.8% (inactive) |
| CS(=O)(=O)C1=NN2C(=N)/C(=C\c3ccc(OCCOc4ccccc4)cc3)C(=O)N=C2S1 | 72% (active) |
| CC(C)CCOc1ccc(C(=O)C[N+]2(C)CCOCC2)cc1 | 98.7% (active) |
| CC(=O)Nc1ccc(N2C(=O)CCC2=O)cc1C | -5.6% (inactive) |
| N#Cc1ccc(C(=O)Nc2cccc3cccnc23)c(F)c1 | 3.88% (inactive) |
| Cc1ccc(CCNC(=O)c2ccc3nc4ccccc4c(=O)n3c2)cc1 | 41.5% (active) |

| Structure (SMILES) | inhibition |
| --- | --- |
| O=C(COC(=O)CCC(=O)c1cccs1)NCc1ccco1 | 75.5% (active) |
| CC1=NNC(=O)C1CCC(=O)N/N=C\c1cccc(Cl)c1 (stereo not drawn) | -18.8% (inactive) |
| CC(=O)Nc1ccccc1Sc1ccc2c3c(cccc13)C(=O)N(c1ccc(C)cc1)C2=O | 0.82% (inactive) |
| COc1cccc(CNS(=O)(=O)c2csc(C(N)=O)c2)c1 | -12.2% (inactive) |
| N#Cc1ccccc1CN1C(=O)S/C(=C/c2cccn2-c2cccc(C(=O)O)c2)C1=O | 67% (active) |
| COc1cc(SC)ccc1C(=O)NNC(=O)C1COc2ccccc2O1 (stereo not drawn) | 5.11% (inactive) |
| O=S(=O)(Nc1ccccc1Cl)c1cccc2nsnc12 | 48.1% (active) |
| Cc1c(CCC(=O)O)c(=O)oc2cc(OCc3ccc(Br)cc3)ccc12 | 38.7% (active) |
| CC1=NN(C(=O)CCc2ccccc2O)C(O)(C(F)(F)F)C1 (stereo not drawn) | -13.9% (inactive) |
| Cc1ccc(C2(C)NC(=O)N(CC(=O)Nc3ccccc3C(=O)N3CCCCC3)C2=O)cc1 (stereo not drawn) | -13.7% (inactive) |
| COc1cccc(CC(=O)OCC(=O)NCc2ccc3c(c2)OCO3)c1 | -5.6% (inactive) |
| CCCCSc1nnc(-c2ccc(C)cc2)o1 | -16.3% (inactive) |
| CCCCCN1CC(O)=C(c2nc(-c3ccc(Cl)cc3)cs2)C1=N | 71.5% (active) |
| Cc1ccc(NC(=O)COc2ccc(/C=N\NC(=O)c3cccnc3)cc2)cc1C | 81% (active) |
| CC(NC(=O)CC1SC(N)=NC1=O)c1ccccc1 (stereo not drawn) | -28.8% (inactive) |
| Cn1c(N)c(C(=O)COC(=O)c2ccc3ccccc3c2)c(=O)n(C)c1=O | -18.1% (inactive) |
| COc1ccc(NC(=O)CN(C)C(=O)/C=C/c2cn(Cc3ccccc3)nc2-c2cccnc2)cc1 | 84.6% (active) |
| O=C(CCS(=O)(=O)c1ccc(Br)cc1)NCCc1ccc(Cl)cc1 | 55.6% (active) |
